Where “and” joins values, the source holds several entries; their conditions need not be identical. Equal entries are not always repeated.
Assays:
Canis familiaris [1] = species: Canis familiaris; assay: In vitro electrophysiological evaluation in canine cardiac Purkinje fibres reported as % change for action potential duration at 10 uM at 1-100 uM concentration range; assay type: functional, Canis lupus familiaris, Purkinje fiber
In short: (§1)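 Canine cardiac Purkinje fibres, intracellular microelectrode recording, paced at a basic cycle length of 1 s. APD95 and Vmax read simultaneously. Compound: 10 mM stock in deionized water, diluted into Tyrode's solution, tested over the stated concentration range. Each fibre used once as its own control. Result is % change from control, given at 10 µM or as the maximum with its concentration. M = <10% decrease or an increase in Vmax.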

Canis familiaris [2] = species: Canis familiaris; assay: In vitro electrophysiological evaluation in canine cardiac occurred is 100 uM.; assay type: functional; conditions: Canis lupus familiaris; Heart
Canis familiaris [3] = species: Canis familiaris; assay: In vitro electrophysiological evaluation in canine cardiac Purkinje fibres reported as percent change Vmax at 10 uM at concentration range of 1-100 uM; Minimal (<10% decrease or increase in V max).; assay type: functional; conditions: Canis lupus familiaris, Purkinje fiber; in short: as §1
Canis familiaris [4] = species: Canis familiaris; assay: In vitro electrophysiological evaluation in canine cardiac Purkinje fibres reported as % change for action potential duration at a concentration of 10 uM; assay type: functional, Canis lupus familiaris, Purkinje fiber; in short: as §1
Canis familiaris [5] = species: Canis familiaris; assay: In vitro electrophysiological evaluation in canine cardiac ventricular muscle reported as % change for conduction time(CT) at 10 uM at 0.1-100 uM concentration range; Minimal (<10% decrease or increase in CT).; assay type: functional, Canis lupus familiaris, Muscle tissue
Canis familiaris [6] = species: Canis familiaris; assay: In vitro electrophysiological evaluation in canine cardiac ventricular muscle reported as % change for the functional refractory period (FRP) at 10 uM at concentration range of 0.1-100 uM; parameters: species or system Canis lupus familiaris, Muscle tissue
In short: (§2)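 Canine right ventricle and papillary muscle strips in oxygenated Tyrode's solution, fitted with stimulating and recording electrodes. The extra-stimulus conduction-interval method was adapted for in vitro use. FRP and CT were read from a conduction-interval curve before and after various compound concentrations, and expressed as percent change from control. Compounds were taken from 10 mM deionized-water stock into Tyrode's. Each strip was used once as its own control.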

Canis familiaris [7] = species: Canis familiaris; assay: In vitro electrophysiological evaluation in canine cardiac ventricular muscle reported as maximum % change for conduction time(CT) at […] concentration range; Minimal (<10% decrease or increase in CT).; assay type: functional, Canis lupus familiaris, Muscle tissue; in short: as §2
Canis familiaris [8] = species: Canis familiaris; assay: In vitro electrophysiological activity in canine cardiac occurred is 100 uM.; assay type: functional, Canis lupus familiaris, Heart
Canis familiaris [9] = species: Canis familiaris; assay: In vitro electrophysiological evaluation in canine cardiac Purkinje fibres reported as maximum percent change Vmax concentration range of 1-100 uM; Minimal (<10% decrease or increase in V max).; assay type: functional; conditions: Canis lupus familiaris; Purkinje fiber; in short: as §1
Canis familiaris [10] = species: Canis familiaris; assay: In vitro electrophysiological evaluation in canine cardiac ventricular muscle reported as maximum % change for functional refractory period (FRP) at 0.1-100 uM concentration range; concentration at which it occurred is 100 uM.; parameters: species or system Canis lupus familiaris, Muscle tissue; in short: as §2

With `CCOC(=O)C(CC1C(=O)C2CCN1CC2)C(=O)c1ccc(Cl)c([N+](=O)[O-])c1.Cl` (stereo not given) the APD95 (Canis familiaris [1]) was -2%, the Vmax (Canis familiaris [2]) was -12% and the Vmax (Canis familiaris [3]) was < 10%. The APD95 (Canis familiaris [4]) was 0%, the CT (Canis familiaris [5]) was <10% and the FRP (Canis familiaris [6]) was 17%. The CT (Canis familiaris [7]) was <10%, the APD95 (Canis familiaris [8]) was -2% and -7% and the Vmax (Canis familiaris [9]) was < 10%. For the same compound, the FRP (Canis familiaris [10]) was 20%.
